Several values for one entry are separate records, joined by “and”; a condition that tells them apart may be missing. Equal entries are not always repeated.
Columns and labels:
HEK-293T = test: Multiplex assay against HEK293T; type: toxicity, cell-based; details: human, number of replicates 2
How it was run: (§1)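 Tubulin, mitochondrial-mass and membrane-permeability phenotypes are per cents of healthy-nucleus cells. Cells were gated by CellPathfinder machine learning into Hoechst high-intensity objects or normal cells, normal cells into healthy, pyknosed or fragmented nuclei, and pyknosed cells into mitotic or apoptotic. Before that, live cells stained at seeding with Hoechst33342, BioTracker Green Microtubule Cytoskeleton Dye, MitoTracker Red and Annexin V Alexa Fluor 680 were imaged on a CQ1 microscope at 37°C and 5% CO2 after compound addition.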

U2OS = test: Multiplex assay against U2OS; type: toxicity, cell-based; details: human, number of replicates 2; how it was run: as §1
[1] = 24 h, 1 µM, compound concentration 1 uM
[2] = 24 h, 10 µM, compound concentration 10 uM
[3] = 48 h, 1 µM, compound concentration 1 uM
[4] = 48 h, 10 µM, compound concentration 10 uM
[5] = 12 h, 1 µM, compound concentration 1 uM
[6] = 12 h, 10 µM, compound concentration 10 uM

SMILES: O=C1Nc2ccc(C(=O)c3ccco3)cc2C1=Cc1cc(Cl)c(O)c(Cl)c1 [GW406108X]
- Population Mitotic Cells (%) (HEK-293T; [1]): 44% and 46%
- Population Normal (%) (HEK-293T; [1]): 90%
- Population Pyknosed Nuclei (%) (HEK-293T; [1]): 7% and 9%
- Population Tubulin-Different-Phenotype (%) (HEK-293T; [1]): 26% and 25%
- Total Cell Count (HEK-293T; [1]): 1089 and 967
- Population Apoptotic (%) (HEK-293T; [2]): 46% and 59%
- Population Fragmented Nuclei (%) (HEK-293T; [2]): 7% and 6%
- Population Healthy Nuclei (%) (HEK-293T; [2]): 85% and 81%
- Population Hoechst High Intensity Objects (%) (HEK-293T; [2]): 11% and 13%
- Population Membrane Permeable-Phenotype (%) (HEK-293T; [2]): 3% and 2%
- Population Mitochondria Different-Phenotype (%) (HEK-293T; [2]): 10% and 15%
- Population Mitotic Cells (%) (HEK-293T; [2]): 53% and 40%
- Population Normal (%) (HEK-293T; [2]): 88% and 86%
- Population Pyknosed Nuclei (%) (HEK-293T; [2]): 7% and 11%
- Population Tubulin-Different-Phenotype (%) (HEK-293T; [2]): 53%
- Total Cell Count (HEK-293T; [2]): 904 and 698
- Population Apoptotic (%) (HEK-293T; [3]): 9% and 25%
- Population Fragmented Nuclei (%) (HEK-293T; [3]): 15% and 13%
- Population Healthy Nuclei (%) (HEK-293T; [3]): 81% and 82%
- Population Hoechst High Intensity Objects (%) (HEK-293T; [3]): 10% and 11%
- Population Membrane Permeable-Phenotype (%) (HEK-293T; [3]): 5% and 2%
- Population Mitochondria Different-Phenotype (%) (HEK-293T; [3]): 0%
- Population Mitotic Cells (%) (HEK-293T; [3]): 90% and 74%
- Population Normal (%) (HEK-293T; [3]): 89% and 88%
- Population Pyknosed Nuclei (%) (HEK-293T; [3]): 2% and 3%
- Population Tubulin-Different-Phenotype (%) (HEK-293T; [3]): 13% and 12%
- Total Cell Count (HEK-293T; [3]): 2778 and 2175
- Population Apoptotic (%) (HEK-293T; [4]): 34% and 50%
- Population Fragmented Nuclei (%) (HEK-293T; [4]): 18% and 14%
- Population Healthy Nuclei (%) (HEK-293T; [4]): 78% and 80%
- Population Hoechst High Intensity Objects (%) (HEK-293T; [4]): 15% and 20%
- Population Membrane Permeable-Phenotype (%) (HEK-293T; [4]): 4% and 1%
- Population Mitochondria Different-Phenotype (%) (HEK-293T; [4]): 1% and 3%
- Population Mitotic Cells (%) (HEK-293T; [4]): 65% and 50%
- Population Normal (%) (HEK-293T; [4]): 84% and 79%
- Population Pyknosed Nuclei (%) (HEK-293T; [4]): 3% and 5%
- Population Tubulin-Different-Phenotype (%) (HEK-293T; [4]): 22% and 30%
- Total Cell Count (HEK-293T; [4]): 1684 and 1056
- Population Apoptotic (%) (U2OS; [5]): 25% and 65%
- Population Fragmented Nuclei (%) (U2OS; [5]): 11% and 2%
- Population Healthy Nuclei (%) (U2OS; [5]): 76% and 87%
- Population Hoechst High Intensity Objects (%) (U2OS; [5]): 0%
- Population Membrane Permeable-Phenotype (%) (U2OS; [5]): 3% and 0%
- Population Mitochondria Different-Phenotype (%) (U2OS; [5]): 0%
- Population Mitotic Cells (%) (U2OS; [5]): 75% and 34%
- Population Normal (%) (U2OS; [5]): 100%
- Population Pyknosed Nuclei (%) (U2OS; [5]): 11% and 9%
- Population Tubulin-Different-Phenotype (%) (U2OS; [5]): 76% and 82%
- Population Apoptotic (%) (U2OS; [6]): 83% and 47%
- Population Fragmented Nuclei (%) (U2OS; [6]): 12% and 4%
- Population Healthy Nuclei (%) (U2OS; [6]): 69% and 85%
- Population Hoechst High Intensity Objects (%) (U2OS; [6]): 0%
- Population Membrane Permeable-Phenotype (%) (U2OS; [6]): 0% and 1%
- Population Mitochondria Different-Phenotype (%) (U2OS; [6]): 0%
- Population Normal (%) (U2OS; [6]): 100%
- Population Pyknosed Nuclei (%) (U2OS; [6]): 18% and 10%
- Population Tubulin-Different-Phenotype (%) (U2OS; [6]): 52% and 87%
- Population Apoptotic (%) (U2OS; [1]): 40% and 64%
- Population Fragmented Nuclei (%) (U2OS; [1]): 4% and 2%
- Population Healthy Nuclei (%) (U2OS; [1]): 85% and 88%
- Population Hoechst High Intensity Objects (%) (U2OS; [1]): 0%
- Population Membrane Permeable-Phenotype (%) (U2OS; [1]): 10% and 1%
- Population Mitochondria Different-Phenotype (%) (U2OS; [1]): 2% and 0%
- Population Mitotic Cells (%) (U2OS; [1]): 60% and 35%
- Population Normal (%) (U2OS; [1]): 100%
- Population Pyknosed Nuclei (%) (U2OS; [1]): 10% and 8%
- Population Tubulin-Different-Phenotype (%) (U2OS; [1]): 75% and 79%
- Population Apoptotic (%) (U2OS; [2]): 87% and 43%
- Population Fragmented Nuclei (%) (U2OS; [2]): 8% and 5%
- Population Healthy Nuclei (%) (U2OS; [2]): 73% and 82%
- Population Hoechst High Intensity Objects (%) (U2OS; [2]): 0%
- Population Membrane Permeable-Phenotype (%) (U2OS; [2]): 0% and 1%
- Population Mitochondria Different-Phenotype (%) (U2OS; [2]): 0%
- Population Normal (%) (U2OS; [2]): 100%
- Population Pyknosed Nuclei (%) (U2OS; [2]): 17% and 12%
- Population Tubulin-Different-Phenotype (%) (U2OS; [2]): 51% and 90%
- Population Apoptotic (%) (U2OS; [3]): 33% and 48%
- Population Fragmented Nuclei (%) (U2OS; [3]): 6% and 1%
- Population Healthy Nuclei (%) (U2OS; [3]): 79% and 89%
- Population Hoechst High Intensity Objects (%) (U2OS; [3]): 0%
- Population Membrane Permeable-Phenotype (%) (U2OS; [3]): 2% and 1%
- Population Mitochondria Different-Phenotype (%) (U2OS; [3]): 2% and 0%
- Population Mitotic Cells (%) (U2OS; [3]): 66% and 51%
- Population Normal (%) (U2OS; [3]): 100% and 99%
- Population Pyknosed Nuclei (%) (U2OS; [3]): 13% and 8%
- Population Tubulin-Different-Phenotype (%) (U2OS; [3]): 85% and 83%
- Population Apoptotic (%) (U2OS; [4]): 90% and 51%
- Population Fragmented Nuclei (%) (U2OS; [4]): 1% and 6%
- Population Healthy Nuclei (%) (U2OS; [4]): 79% and 83%
- Population Hoechst High Intensity Objects (%) (U2OS; [4]): 0%
- Population Membrane Permeable-Phenotype (%) (U2OS; [4]): 2%
- Population Mitochondria Different-Phenotype (%) (U2OS; [4]): 2% and 1%
- Population Normal (%) (U2OS; [4]): 100%
- Population Pyknosed Nuclei (%) (U2OS; [4]): 18% and 10%
- Population Tubulin-Different-Phenotype (%) (U2OS; [4]): 66% and 90%

— ChEMBL document CHEMBL5303300, “EUbOPEN Chemogenomics Library - Multiplex” (2023)
